ChEMBL document CHEMBL5352501, “Catalytic Degraders Effectively Address Kinase Site Mutations in EML4-ALK Oncogenic Fusions” (J Med Chem, 2023)
≈ marks a conversion by molar mass, not a printed value. Calls of active or inactive are those of the source. The calls are words filed in the database; no cut-off is given here.

Key:
BaF3 [1] = assay type: functional; conditions: Mus musculus, time 72 hrs
BaF3 [2] = test: Antiproliferative activity against mouse Ba/F3 cells stably expressing HiBiT-tagged wild type EML4-ALK variant 3 assessed as cell growth inhibition incubated for 72 hrs by CellTiter-Glo assay; assay type: functional
How it was run: (§1)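 Ba/F3 cells stably expressing HiBiT-tagged EML4-ALK v3 (wild type or the named kinase-site mutant) were treated with compound for 72 h. Growth inhibition was reported as log GI50.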

Mus musculus [3] = assay type: functional, organism-based; conditions: BALB/c, BaF3, dose 10.0 mg/kg, route po, time 14.0 day
Mus musculus [4] = assay type: functional, organism-based; conditions: BALB/c, BaF3, dose 10.0 mg/kg, route po, time 14.0 day; remark: listed apart in the source
BaF3 [5] = assay type: functional; conditions: Mus musculus, dose 10.0 mg/kg, route po, time 14.0 day
BaF3 [6] = assay type: functional; conditions: Mus musculus, time 72 hrs, read-out: pGI50 (converted)
BaF3 [7] = test: Antiproliferative activity against mouse Ba/F3 cells stably expressing HiBiT-tagged EML4-ALK variant 3 G1202R mutant assessed as cell growth inhibition incubated for 72 hrs by CellTiter-Glo assay; assay type: functional; how it was run: as §1
BaF3 [8] = test: Antiproliferative activity against mouse Ba/F3 cells stably expressing HiBiT-tagged EML4-ALK variant 3 C1156Y mutant assessed as cell growth inhibition incubated for 72 hrs by CellTiter-Glo assay; assay type: functional; how it was run: as §1
Erythrocyte [9] = test: Hemolytic activity in mouse RBC assessed as hemolysis incubated for 45 mins by absorbance based microplate reader analysis; assay type: toxicity, cell-based; conditions: 0.75 h
Erythrocyte [10] = test: Hemolytic activity in human RBC assessed as hemolysis incubated for 45 mins by absorbance based microplate reader analysis; assay type: toxicity, cell-based; conditions: 0.75 h
[11] = Oral bioavailability in C57BL/J6 mouse at 10 mg/kg and measured upto 24 hrs by LC-MS/MS analysis; assay type: ADME, organism-based; conditions: in vivo
How it was run: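 Mouse PK was run with both oral and intravenous dosing, with 10 mg/kg as the study dose. Oral bioavailability was derived from comparing the two routes.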

[12] = Solubility of the compound in FeSSIF at pH 5.0 incubated for 24 hrs under shaking condition by UPLC-UV/HPLC-UV analysis; assay type: physicochemical
[13] = Microsomal stability in human liver microsomes assessed as intrinsic clearance at 1 uM and measured upto 60 mins in presence of NADPH by LC-MS/MSC analysis; assay type: ADME, Microsome; conditions: read-out: CLH
HepG2 [14] = test: Induction of phospholipidosis in human HepG2 cells assessed as […] incubated for 48 hrs by Hoechst 33342 staining based imaging analysis; assay type: toxicity, cell-based; conditions: hepg2, 48 h
HepG2 [15] = test: Cytotoxicity against human HepG2 cells assessed as reduction in cell viability incubated for 48 hrs by Hoechst 33342 staining based imaging analysis; assay type: toxicity; conditions: hepg2, 48 h
[16] = test system: Protein cereblon/ALK tyrosine kinase receptor/Echinoderm microtubule-associated protein-like 4 (Homo sapiens), Q9UM73+Q9HC35+Q96SW2 [UNDEFINED MUTATION]; test: PROTAC activity at human CRBN/HiBit-tagged EML4-ALK variant 3b G1202R mutant expressed in mouse BaF3 cells assessed as induction of EML4-ALK variant 3b fusion protein degradation at 2 uM incubated for 4 hrs by Nano-Glo HiBiT assay relative to control; assay type: cell-based
How it was run: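 Ba/F3 cells stably expressing humanized CRBN and HiBiT-tagged EML4-ALK v3 (WT or mutant) were treated for 4 h. Remaining fusion protein was quantified by HiBiT bioluminescence relative to control.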

[17] = molecular target: ALK tyrosine kinase receptor (Homo sapiens, UniProt Q9UM73); test: Inhibition of N-terminal flag-tagged NanoLuc fused ALK kinase domain (1072 to 1410 residues) (unknown origin) expressed in mouse BaF3 cells assessed as reduction in BRET signal incubated for 2 hrs in presence of CPD-1571 tracer by NanoBRET assay; assay type: cell-based
[18] = molecular target: Protein cereblon/ALK tyrosine kinase receptor/Echinoderm microtubule-associated protein-like 4 (Homo sapiens, UniProt Q9UM73+Q9HC35+Q96SW2); test: PROTAC activity at human CRBN/HiBit-tagged wild type human EML4-ALK variant 3b expressed in mouse BaF3 cells assessed as induction of EML4-ALK variant 3b fusion protein degradation incubated for 4 hrs by Nano-Glo HiBiT assay; assay type: cell-based
[19] = Microsomal stability in human liver microsomes at 1 uM measured upto 60 mins in presence of NADPH by LC-MS/MSC analysis; assay type: ADME, Microsome; conditions: 1 h
[20] = molecular target: T1, Serine/threonine-protein kinase ULK1 (Homo sapiens) (UniProt O75385); test: Induction of ULK1 degradation in human MOLT-4 cells incubated for 6 hrs by MS based proteomics analysis; assay type: cell-based
T1 sequence (whole entry): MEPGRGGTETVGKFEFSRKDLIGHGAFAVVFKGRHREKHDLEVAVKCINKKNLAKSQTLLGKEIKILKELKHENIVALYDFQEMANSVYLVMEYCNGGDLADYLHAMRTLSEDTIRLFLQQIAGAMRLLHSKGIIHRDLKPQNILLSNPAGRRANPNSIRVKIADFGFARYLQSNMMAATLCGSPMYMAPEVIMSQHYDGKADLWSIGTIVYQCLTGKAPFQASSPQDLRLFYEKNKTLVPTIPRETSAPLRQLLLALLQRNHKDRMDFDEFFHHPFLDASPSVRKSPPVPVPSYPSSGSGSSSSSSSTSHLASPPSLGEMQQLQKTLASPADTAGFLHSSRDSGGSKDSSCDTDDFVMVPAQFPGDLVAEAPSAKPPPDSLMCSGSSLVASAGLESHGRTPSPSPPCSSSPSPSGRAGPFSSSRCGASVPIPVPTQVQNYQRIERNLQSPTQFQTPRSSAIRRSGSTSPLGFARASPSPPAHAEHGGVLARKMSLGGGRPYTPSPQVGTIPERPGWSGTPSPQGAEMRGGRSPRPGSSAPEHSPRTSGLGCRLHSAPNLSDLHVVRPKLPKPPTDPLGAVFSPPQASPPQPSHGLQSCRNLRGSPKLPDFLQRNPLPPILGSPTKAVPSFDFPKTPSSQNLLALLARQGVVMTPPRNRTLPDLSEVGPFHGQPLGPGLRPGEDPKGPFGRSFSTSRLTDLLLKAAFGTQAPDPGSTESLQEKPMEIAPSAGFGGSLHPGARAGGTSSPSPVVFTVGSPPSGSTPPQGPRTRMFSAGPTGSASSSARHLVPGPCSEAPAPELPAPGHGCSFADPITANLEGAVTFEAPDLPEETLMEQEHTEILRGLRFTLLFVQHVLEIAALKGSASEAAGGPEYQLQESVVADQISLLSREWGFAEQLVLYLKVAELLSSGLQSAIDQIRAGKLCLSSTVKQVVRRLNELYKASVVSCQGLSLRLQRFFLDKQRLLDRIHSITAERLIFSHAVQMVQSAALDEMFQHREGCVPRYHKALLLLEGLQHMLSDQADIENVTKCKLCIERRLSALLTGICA

[21] = molecular target: Ribosomal protein S6 kinase alpha-1 (Homo sapiens) (UniProt Q15418); test: Induction of RSK1 degradation in human MOLT-4 cells incubated for 6 hrs by MS based proteomics analysis; assay type: cell-based
[22] = molecular target: Protein cereblon/ALK tyrosine kinase receptor/Echinoderm microtubule-associated protein-like 4 (Homo sapiens, UniProt Q9UM73+Q9HC35+Q96SW2, G1202R); test: PROTAC activity at human CRBN/EML4-ALK variant 3b G1202R mutant expressed in mouse BaF3 cells assessed as induction of EML4-ALK fusion protein degradation incubated for 4 hrs by Nano-Glo HiBiT assay; assay type: cell-based
[23] = molecular target: Tyrosine-protein kinase Fer (Homo sapiens) (UniProt P16591); test: Induction of FER degradation in human MOLT-4 cells incubated for 6 hrs by MS based proteomics analysis; assay type: cell-based
[24] = molecular target: T2, Aurora kinase A (Homo sapiens) (UniProt O14965); test: Induction of AURKA degradation in human MOLT-4 cells incubated for 6 hrs by MS based proteomics analysis; assay type: cell-based
T2 sequence (whole entry): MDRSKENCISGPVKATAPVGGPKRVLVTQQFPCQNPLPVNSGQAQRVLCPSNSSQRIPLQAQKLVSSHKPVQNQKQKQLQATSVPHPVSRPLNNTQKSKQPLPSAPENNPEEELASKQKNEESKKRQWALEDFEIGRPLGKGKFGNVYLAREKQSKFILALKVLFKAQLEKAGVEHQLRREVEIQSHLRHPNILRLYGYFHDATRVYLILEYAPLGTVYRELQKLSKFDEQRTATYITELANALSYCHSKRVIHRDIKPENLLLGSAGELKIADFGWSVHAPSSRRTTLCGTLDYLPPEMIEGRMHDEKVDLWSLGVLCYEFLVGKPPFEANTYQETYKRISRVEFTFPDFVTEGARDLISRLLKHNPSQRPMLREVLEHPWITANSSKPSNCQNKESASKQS

[25] = molecular target: Protein-tyrosine kinase 2-beta (Homo sapiens) (UniProt Q14289); test: Induction of PTK2B degradation in human MOLT-4 cells incubated for 6 hrs by MS based proteomics analysis; assay type: cell-based

Protein cereblon/ALK tyrosine kinase receptor/Echinoderm microtubule-associated protein-like 4 (Homo sapiens, UniProt Q9UM73+Q9HC35+Q96SW2), sequence (Q96SW2 whole entry, stated change not applied, the tested form may be a part): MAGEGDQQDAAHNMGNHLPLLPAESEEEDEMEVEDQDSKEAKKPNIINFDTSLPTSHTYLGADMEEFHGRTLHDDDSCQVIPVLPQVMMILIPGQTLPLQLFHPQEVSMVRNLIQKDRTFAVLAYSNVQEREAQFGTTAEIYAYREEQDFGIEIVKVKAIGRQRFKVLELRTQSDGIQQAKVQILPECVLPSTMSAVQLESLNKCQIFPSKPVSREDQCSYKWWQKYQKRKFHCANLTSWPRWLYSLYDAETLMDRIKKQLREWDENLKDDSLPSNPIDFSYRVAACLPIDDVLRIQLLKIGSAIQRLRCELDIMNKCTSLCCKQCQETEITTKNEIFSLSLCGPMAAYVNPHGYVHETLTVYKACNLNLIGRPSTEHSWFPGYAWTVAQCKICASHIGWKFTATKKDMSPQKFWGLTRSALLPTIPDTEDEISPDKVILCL
Protein cereblon/ALK tyrosine kinase receptor/Echinoderm microtubule-associated protein-like 4 (Homo sapiens, UniProt Q9UM73+Q9HC35+Q96SW2), sequence (Q9HC35 whole entry, stated change not applied, the tested form may be a part): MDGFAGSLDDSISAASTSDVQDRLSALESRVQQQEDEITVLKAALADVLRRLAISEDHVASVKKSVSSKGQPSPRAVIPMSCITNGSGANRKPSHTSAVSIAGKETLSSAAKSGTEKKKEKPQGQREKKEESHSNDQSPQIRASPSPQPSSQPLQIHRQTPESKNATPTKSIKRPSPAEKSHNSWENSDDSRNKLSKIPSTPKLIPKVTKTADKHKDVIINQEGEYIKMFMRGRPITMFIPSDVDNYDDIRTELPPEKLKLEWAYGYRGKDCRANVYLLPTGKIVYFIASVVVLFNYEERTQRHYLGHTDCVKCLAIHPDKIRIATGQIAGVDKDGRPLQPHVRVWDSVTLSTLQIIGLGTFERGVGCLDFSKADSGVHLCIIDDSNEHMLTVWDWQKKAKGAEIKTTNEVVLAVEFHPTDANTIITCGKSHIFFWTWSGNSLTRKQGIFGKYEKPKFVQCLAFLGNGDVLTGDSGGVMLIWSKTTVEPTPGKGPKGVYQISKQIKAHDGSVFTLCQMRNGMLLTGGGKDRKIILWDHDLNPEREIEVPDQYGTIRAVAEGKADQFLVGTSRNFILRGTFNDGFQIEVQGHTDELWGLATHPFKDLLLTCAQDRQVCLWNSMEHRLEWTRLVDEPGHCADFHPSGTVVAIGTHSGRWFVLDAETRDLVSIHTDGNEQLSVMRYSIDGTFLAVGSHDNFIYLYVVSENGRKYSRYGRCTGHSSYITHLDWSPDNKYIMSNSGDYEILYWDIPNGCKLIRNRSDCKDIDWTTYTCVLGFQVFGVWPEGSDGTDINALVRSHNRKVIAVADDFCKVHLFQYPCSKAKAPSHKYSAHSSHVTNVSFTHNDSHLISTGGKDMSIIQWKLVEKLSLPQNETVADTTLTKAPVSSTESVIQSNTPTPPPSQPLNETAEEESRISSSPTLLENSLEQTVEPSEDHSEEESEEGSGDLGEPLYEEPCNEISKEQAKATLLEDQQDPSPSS
Protein cereblon/ALK tyrosine kinase receptor/Echinoderm microtubule-associated protein-like 4 (Homo sapiens, UniProt Q9UM73+Q9HC35+Q96SW2), sequence (Q9UM73 19-1620 limits assumed, stated change not applied): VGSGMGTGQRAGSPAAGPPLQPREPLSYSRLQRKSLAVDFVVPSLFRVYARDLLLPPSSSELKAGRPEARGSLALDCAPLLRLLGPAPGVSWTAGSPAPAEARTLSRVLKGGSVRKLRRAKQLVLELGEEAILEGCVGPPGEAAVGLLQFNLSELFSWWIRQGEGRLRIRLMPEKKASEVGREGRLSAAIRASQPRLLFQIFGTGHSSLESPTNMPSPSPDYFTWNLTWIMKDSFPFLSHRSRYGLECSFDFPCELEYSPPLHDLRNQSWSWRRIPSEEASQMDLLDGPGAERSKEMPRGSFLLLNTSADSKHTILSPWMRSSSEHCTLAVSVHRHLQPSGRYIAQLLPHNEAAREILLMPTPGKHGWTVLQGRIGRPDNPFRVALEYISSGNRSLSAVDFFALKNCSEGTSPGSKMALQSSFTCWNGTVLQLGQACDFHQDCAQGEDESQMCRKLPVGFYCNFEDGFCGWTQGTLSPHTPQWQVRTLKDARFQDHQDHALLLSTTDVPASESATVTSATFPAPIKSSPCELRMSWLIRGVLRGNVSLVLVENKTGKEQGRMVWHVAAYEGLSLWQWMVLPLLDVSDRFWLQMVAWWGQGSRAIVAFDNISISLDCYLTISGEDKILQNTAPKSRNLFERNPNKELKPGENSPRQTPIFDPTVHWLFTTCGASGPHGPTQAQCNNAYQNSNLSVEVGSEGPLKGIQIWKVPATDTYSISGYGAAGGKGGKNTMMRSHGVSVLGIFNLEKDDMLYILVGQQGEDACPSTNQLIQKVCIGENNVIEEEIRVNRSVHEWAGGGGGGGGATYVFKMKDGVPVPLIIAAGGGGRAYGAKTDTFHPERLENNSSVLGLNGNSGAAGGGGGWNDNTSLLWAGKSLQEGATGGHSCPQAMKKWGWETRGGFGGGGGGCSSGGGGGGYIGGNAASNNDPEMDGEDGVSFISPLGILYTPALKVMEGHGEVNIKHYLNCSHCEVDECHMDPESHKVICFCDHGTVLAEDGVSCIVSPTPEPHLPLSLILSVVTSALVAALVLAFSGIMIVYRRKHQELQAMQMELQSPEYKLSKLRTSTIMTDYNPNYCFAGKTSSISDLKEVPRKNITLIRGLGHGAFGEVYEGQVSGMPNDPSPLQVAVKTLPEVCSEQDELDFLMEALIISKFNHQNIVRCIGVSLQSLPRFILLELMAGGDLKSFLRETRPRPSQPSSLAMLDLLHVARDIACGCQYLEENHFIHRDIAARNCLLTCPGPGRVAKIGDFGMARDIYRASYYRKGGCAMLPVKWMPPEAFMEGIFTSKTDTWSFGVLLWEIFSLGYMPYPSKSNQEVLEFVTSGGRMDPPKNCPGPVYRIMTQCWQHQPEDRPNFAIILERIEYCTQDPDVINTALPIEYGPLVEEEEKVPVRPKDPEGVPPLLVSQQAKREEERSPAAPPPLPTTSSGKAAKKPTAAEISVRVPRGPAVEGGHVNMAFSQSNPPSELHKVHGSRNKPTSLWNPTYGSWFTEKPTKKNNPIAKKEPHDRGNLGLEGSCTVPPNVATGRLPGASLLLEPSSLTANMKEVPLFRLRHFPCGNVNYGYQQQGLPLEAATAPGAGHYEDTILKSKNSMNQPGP
ALK tyrosine kinase receptor, sequence (Q9UM73 whole entry, the tested form may be a part): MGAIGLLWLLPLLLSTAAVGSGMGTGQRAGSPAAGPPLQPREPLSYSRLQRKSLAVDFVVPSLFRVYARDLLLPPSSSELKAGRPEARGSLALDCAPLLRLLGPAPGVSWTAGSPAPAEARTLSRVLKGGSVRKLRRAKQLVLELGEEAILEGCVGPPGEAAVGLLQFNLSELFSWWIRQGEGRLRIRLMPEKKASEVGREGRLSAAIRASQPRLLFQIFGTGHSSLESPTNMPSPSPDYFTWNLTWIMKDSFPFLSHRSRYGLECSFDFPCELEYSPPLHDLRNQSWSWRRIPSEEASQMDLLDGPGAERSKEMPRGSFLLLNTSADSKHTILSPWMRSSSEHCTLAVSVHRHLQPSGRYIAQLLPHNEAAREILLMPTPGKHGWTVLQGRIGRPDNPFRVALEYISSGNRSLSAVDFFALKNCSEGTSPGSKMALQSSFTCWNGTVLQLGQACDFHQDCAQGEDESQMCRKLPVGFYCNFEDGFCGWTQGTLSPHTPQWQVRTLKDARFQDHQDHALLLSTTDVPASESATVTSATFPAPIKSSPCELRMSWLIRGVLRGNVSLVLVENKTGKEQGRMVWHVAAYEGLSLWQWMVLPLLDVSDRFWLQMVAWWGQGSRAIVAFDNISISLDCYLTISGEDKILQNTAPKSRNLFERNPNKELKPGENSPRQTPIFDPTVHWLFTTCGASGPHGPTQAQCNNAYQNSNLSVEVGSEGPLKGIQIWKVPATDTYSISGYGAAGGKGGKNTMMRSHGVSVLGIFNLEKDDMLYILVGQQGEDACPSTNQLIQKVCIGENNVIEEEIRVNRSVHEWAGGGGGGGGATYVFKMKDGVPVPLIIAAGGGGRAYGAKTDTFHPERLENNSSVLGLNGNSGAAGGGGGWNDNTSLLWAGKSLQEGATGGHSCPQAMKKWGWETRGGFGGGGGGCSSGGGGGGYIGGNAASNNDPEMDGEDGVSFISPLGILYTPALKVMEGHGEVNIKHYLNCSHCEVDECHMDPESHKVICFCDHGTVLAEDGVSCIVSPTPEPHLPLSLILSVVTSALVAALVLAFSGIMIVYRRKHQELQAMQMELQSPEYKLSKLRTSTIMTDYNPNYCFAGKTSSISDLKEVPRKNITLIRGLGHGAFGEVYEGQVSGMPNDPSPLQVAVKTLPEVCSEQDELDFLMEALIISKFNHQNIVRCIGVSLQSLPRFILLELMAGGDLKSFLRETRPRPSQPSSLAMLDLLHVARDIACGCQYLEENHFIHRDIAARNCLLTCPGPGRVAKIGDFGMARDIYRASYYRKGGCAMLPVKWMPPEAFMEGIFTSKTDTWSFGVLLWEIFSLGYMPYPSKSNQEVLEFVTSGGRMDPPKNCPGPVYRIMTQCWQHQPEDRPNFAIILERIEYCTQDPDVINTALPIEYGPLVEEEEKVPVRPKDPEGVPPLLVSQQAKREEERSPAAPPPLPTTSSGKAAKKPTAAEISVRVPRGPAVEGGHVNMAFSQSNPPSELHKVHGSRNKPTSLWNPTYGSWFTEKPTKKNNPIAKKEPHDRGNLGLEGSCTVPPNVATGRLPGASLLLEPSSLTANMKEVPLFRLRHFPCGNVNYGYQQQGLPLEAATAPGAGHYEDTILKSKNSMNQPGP

Row | SMILES | GI50 (BaF3 [1]) | GI50 (BaF3 [2]) | GI50 (BaF3 [6]) | GI50 (BaF3 [7]) | GI50 (BaF3 [8]) | microsomal CLint at 1 µM [13] | also measured
1 | C[C@H]1Oc2cc(cnc2N)-c2c(nn(C)c2C#N)CN(C)C(=O)c2ccc(F)cc21 [LORLATINIB] | 0.0501 µM | 0.00316 µM | 0.501 µM | 0.1 µM | 0.0398 µM | – | Activity (Mus musculus [3]): Active; Activity (Mus musculus [4]): Active; Activity (BaF3 [5]): inactive
2 | COc1cc(CCNCCCCCC#Cc2cccc3c2CN(C2CCC(=O)NC2=O)C3=O)c(C)cc1Nc1ncc(Cl)c(Nc2ccccc2S(=O)(=O)C(C)C)n1 (stereo not given) | – | – | – | – | – | 39 µL/min/mg | Activity (Erythrocyte [9]): Toxic; Activity (Erythrocyte [10]): Toxic; F [11]: 0.2%; solubility thermodynamic at 24 h [12]: 686 µM (≈ 567 µg/mL)
3 | Cc1cc(Nc2ncc(Cl)c(Nc3ccccc3S(=O)(=O)C(C)C)n2)c(OC(C)C)cc1C1CCNCC1 [CERITINIB] | 0.158 µM | 0.2 µM | 0.501 µM | 2 µM | 0.316 µM | – | Activity (HepG2 [14]): Non-Toxic; Activity (HepG2 [15]): Non-Toxic
4 | Cc1cc(Nc2ncc(Cl)c(Nc3ccccc3S(=O)(=O)C(C)C)n2)c(OC(C)C)cc1C1CCN(CCOCCOCCNC(=O)CNc2cccc3c2C(=O)N(C2CCC(=O)NC2=O)C3=O)CC1 (stereo not given) | – | – | – | – | – | – | Activity [16]: < 50%; IC50 [17]: 0.971 µM; DC50 [18]: 0.289 µM
5 | CCc1cc2c(cc1N1CCN(CC3CN(c4ccc5c(c4)C(=O)N(C4CCC(=O)NC4=O)C5=O)C3)CC1)C(C)(C)c1[nH]c3cc(C#N)ccc3c1C2=O (stereo not given) | – | – | – | – | – | – | F [11]: 48%; Stability [19]: Stable
6 | COc1cc(C2CCN(CC#Cc3ccc4c(c3)CN(C3CCC(=O)NC3=O)C4=O)CC2)c(C)cc1Nc1ncc(Cl)c(Nc2ccccc2S(=O)(=O)C(C)C)n1 (stereo not given) | – | – | – | – | – | 14.8 µL/min/mg | –
7 | COc1cc(CCNCCCCCC#Cc2cccc3c2C(=O)N(C2CCC(=O)NC2=O)C3=O)c(C)cc1Nc1ncc(Cl)c(Nc2ccccc2S(=O)(=O)C(C)C)n1 (stereo not given) | – | – | – | – | – | 59 µL/min/mg | Activity (Erythrocyte [9]): Toxic; Activity (Erythrocyte [10]): Toxic
8 | COc1cc(C2CCN(CCCCCC#Cc3cccc4c3CN(C3CCC(=O)NC3=O)C4=O)CC2)c(C)cc1Nc1ncc(Cl)c(Nc2ccccc2S(=O)(=O)C(C)C)n1 (stereo not given) | – | – | – | – | – | 5.4 µL/min/mg | Activity (Erythrocyte [9]): Toxic; Activity (Erythrocyte [10]): Toxic
9 | COc1cc(C2CCN(CC3CN(c4ccc5c(c4)C(=O)N(C4CCC(=O)N(C)C4=O)C5=O)C3)CC2)c(C)cc1Nc1ncc(Cl)c(Nc2ccccc2S(=O)(=O)C(C)C)n1 (stereo not given) | 0.0158 µM | 0.0158 µM | 0.126 µM | 0.126 µM | 0.0398 µM | – | –
10 | COc1cc(C2CCN(CCCC#Cc3cccc4c3CN(C3CCC(=O)NC3=O)C4=O)CC2)c(C)cc1Nc1ncc(Cl)c(Nc2ccccc2S(=O)(=O)C(C)C)n1 (stereo not given) | – | – | – | – | – | 10.5 µL/min/mg | Activity [20]: Active; Activity (Erythrocyte [9]): Non-Toxic; Activity [21]: Active; Activity (Erythrocyte [10]): Non-Toxic; DC50 [22]: 0.043 µM; IC50 [17]: 0.542 µM; F [11]: 9%; DC50 [18]: 0.0066 µM; Activity [23]: Active; Activity [24]: Active; Activity [25]: Active
11 | COc1cc(N2CCC(N3CCN(C)CC3)CC2)ccc1Nc1ncc(Cl)c(Nc2ccccc2P(C)(C)=O)n1 [BRIGATINIB] | 0.0398 µM | 0.0126 µM | 0.2 µM | 0.251 µM | 0.0398 µM | – | –
12 | C[C@@H](Oc1cc(-c2cnn(C3CCNCC3)c2)cnc1N)c1c(Cl)ccc(F)c1Cl [CRIZOTINIB] | 2 µM | 1 µM | 2 µM | 2 µM | 2 µM | – | –
13 | CCc1cc2c(cc1N1CCC(N3CCOCC3)CC1)C(C)(C)c1[nH]c3cc(C#N)ccc3c1C2=O [ALECTINIB] | 0.0794 µM | 0.0126 µM | 0.501 µM | 0.398 µM | 0.0794 µM | – | –
14 | COc1cc(C2CCN(CC3CN(c4ccc5c(c4)CN(C4CCC(=O)NC4=O)C5=O)C3)CC2)c(C)cc1Nc1ncc(Cl)c(Nc2ccccc2S(=O)(=O)C(C)C)n1 (stereo not given) | – | – | – | – | – | 25.2 µL/min/mg | –
